The values below come from ChEMBL document CHEMBL3739310, “Deguelins, Natural Product Modulators of NF1-Defective Astrocytoma Cell Growth Identified by High-Throughput Screening of Partially Purified Natural Product Extracts” (J Nat Prod, 2015).

Experiment [1] relates to K5001. Nature of the experiment: Induction of apoptosis in mouse Nf1 defective and Trp53 defective K5001 cells assessed as DNA fragmentation at 10 uM up to 48 hrs by ELISA. The class given is functional, cell-based. A general note: An ELISA detects its analyte on a solid surface through an enzyme-linked reagent.
A short description of experiment [2]: Growth inhibition of Nf1 defective and Trp53 defective mouse K5001 cells after 2 days by XTT assay. To be noted: K5001, 2 days.
A short description of experiment [3]: Growth inhibition of Nf1 defective and Trp53 defective mouse K1492 cells after 2 days by XTT assay. Particulars: K1492, 2 days. On the technique in general: Formazan colour is commonly taken as a measure of viable cells.
A short description of experiment [4]: Growth inhibition of Nf1 defective and Trp53 defective mouse primary astrocytes after 2 days by XTT assay. Particulars: Astrocyte.
Experiment [5] addresses RAC-alpha serine/threonine-protein kinase (Mus musculus) (UniProt P31750). Nature of the experiment: Inhibition of AKT phosphorylation in Nf1 defective and Trp53 defective mouse K5001 cells. The class given is cell-based.
The subject of experiment [6] is KR158. Nature of the experiment: Induction of apoptosis in Nf1 defective and Trp53 defective mouse KR158 cells assessed as DNA fragmentation at 10 uM up to 48 hrs by ELISA. Type of experiment: functional, cell-based.
Experiment [7] is described as follows: Growth inhibition of Nf1 defective and Trp53 defective mouse KR158 cells after 2 days by XTT assay. Particulars: KR158, 2 days.
The nature of experiment [8]: Growth inhibition of Nf1 defective and Trp53 defective mouse KR158 cells at 80 uM after 2 days by XTT assay. Particulars: KR158, 2 days, read-out: GI.
Experiment [9] deals with RAC-alpha serine/threonine-protein kinase (Mus musculus) (UniProt P31750). Nature of the experiment: Inhibition of AKT phosphorylation in Nf1 defective and Trp53 defective mouse K1492 cells. Type of experiment: cell-based.
Chain of RAC-alpha serine/threonine-protein kinase (Mus musculus) (P31750 whole entry, the tested form may be a part): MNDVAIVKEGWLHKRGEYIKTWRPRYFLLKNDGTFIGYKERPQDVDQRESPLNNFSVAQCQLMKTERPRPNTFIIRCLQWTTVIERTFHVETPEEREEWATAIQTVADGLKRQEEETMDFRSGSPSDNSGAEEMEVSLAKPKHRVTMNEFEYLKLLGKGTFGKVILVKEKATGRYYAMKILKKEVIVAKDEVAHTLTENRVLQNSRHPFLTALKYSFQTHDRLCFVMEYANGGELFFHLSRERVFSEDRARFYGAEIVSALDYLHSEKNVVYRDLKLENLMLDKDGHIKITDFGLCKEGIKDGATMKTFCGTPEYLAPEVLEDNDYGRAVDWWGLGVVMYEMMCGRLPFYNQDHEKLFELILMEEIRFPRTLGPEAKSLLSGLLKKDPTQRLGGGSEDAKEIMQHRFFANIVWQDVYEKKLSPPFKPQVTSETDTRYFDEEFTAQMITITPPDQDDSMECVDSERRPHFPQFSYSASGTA
A short description of experiment [10]: Induction of ROS generation in Nf1 defective and Trp53 defective mouse K5001 cells at 10 uM after 6 hrs by DCFDA fluorogenic dye-based fluorimetric analysis. The class given is functional. Put shortly: (§1)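 Cells plated at 1000/well in black-wall, clear-bottom, polylysine-coated 384-well plates and treated 6 h with 10 μM compound or DMSO control. Carboxymethyl H2DCFDA (10 mM stock in DMSO) added at 25 μM final for the last 1 h. After two PBS washes, cell-associated fluorescence read bottom-mode at Ex 495/Em 529 nm. Result expressed as T/C ratio versus untreated controls, means ± SD.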

Experiment [11] can be described thus: Induction of ROS generation in Nf1 defective and Trp53 defective mouse K1492 cells at 10 uM after 6 hrs DCFDA fluorogenic dye-based fluorimetric analysis. Type of experiment: functional. Put shortly:
as §1

The nature of experiment [12]: Induction of ROS generation in Nf1 defective and Trp53 defective mouse KR158 cells at 10 uM after 6 hrs DCFDA fluorogenic dye-based fluorimetric analysis. The class given is functional. Put shortly: as §1

Calls of active or inactive are those of the source. The rule behind the calls is not given here.

As for `COc1cc2c(cc1OC)-c1c(oc3c4c(ccc3c1=O)OC(C)(C)C=C4)CO2` [DEHYDRODEGUELIN], the outcome in experiment [1] and in experiment [6] was inactive. The IC50 – broadly, the concentration that inhibits the measured activity by half – in experiment [2] is 1.2 µM; in experiment [3], more than 80 µM; in [4] it was more than 80 µM; in experiment [7], more than 80 µM. The inhibition entry in [5] and in experiment [9] was “inactive” in each case. Moreover, the inhibition of growth at 80 µM in experiment [8] was found to be 40%.
Turning to `COc1cc2c(cc1OC)[C@@H]1C(=O)c3ccc4c(c3O[C@@H]1CO2)C=CC(C)(C)O4` [DEGUELIN], the “fold change (FC)” value in experiment [10] stood at 3.5; in experiment [11] it was 5.6; in experiment [12], 3.9. In addition, the result in experiment [1] and in experiment [6] was inactive. Also, the concentration for half-maximal inhibition (IC50) was 1.2 µM in [2], more than 80 µM in experiment [3], more than 80 µM in experiment [4] and 12.6 µM in experiment [7]. Moreover, the inhibition entry in [5] and in experiment [9] was “inactive” each time.
